Test [1] deals with T1, Tyrosine-protein phosphatase non-receptor type 1 (Homo sapiens, UniProt P18031).
T1 sequence (P18031 whole entry): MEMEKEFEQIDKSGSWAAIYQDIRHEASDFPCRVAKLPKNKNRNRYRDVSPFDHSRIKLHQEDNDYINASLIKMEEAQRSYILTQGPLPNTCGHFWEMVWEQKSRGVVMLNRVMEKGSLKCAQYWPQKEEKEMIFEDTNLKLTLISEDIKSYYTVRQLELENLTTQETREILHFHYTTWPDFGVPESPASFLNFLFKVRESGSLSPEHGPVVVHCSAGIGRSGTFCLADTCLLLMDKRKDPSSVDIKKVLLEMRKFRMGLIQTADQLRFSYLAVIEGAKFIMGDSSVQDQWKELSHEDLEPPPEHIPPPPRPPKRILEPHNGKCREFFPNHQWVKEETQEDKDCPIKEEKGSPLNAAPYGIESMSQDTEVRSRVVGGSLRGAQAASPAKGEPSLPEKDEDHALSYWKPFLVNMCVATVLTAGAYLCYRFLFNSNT
The test is described as follows: Inhibition of human full-length GST-fused PTP1B expressed in bacterial expression system using pNPP as substrate. Summed up:
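Human recombinant PTP1B activity measured with p-nitrophenyl phosphate as substrate and sodium metavanadate as reference inhibitor. IC50 values are reported as mean ± S.E.M.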

Test [2] concerns the target T1, Tyrosine-protein phosphatase non-receptor type 1. The test is described as follows: Mixed non-competitive inhibition of human full-length GST-fused PTP1B expressed in bacterial expression system assessed as assessed as dissociation constant of enzyme-inhibitor complex using pNPP as substrate by double reciprocal plot analysis. In outline: (§1)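 Human recombinant PTP1B with pNPP. Rates were measured over varied substrate levels at inhibitor 0, 2, 4 and 6 µM. […] Data are mean ± S.E.M. (n = 3).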

Test [3] shares this target. The test is described as follows: Mixed non-competitive inhibition of human full-length GST-fused PTP1B expressed in bacterial expression system assessed as assessed as dissociation constant of enzyme-inhibitor-substrate complex using pNPP as substrate by double reciprocal plot analysis. In outline: as §1
Test [4] concerns the target T2, Aldo-keto reductase family 1 member B1 (Homo sapiens, UniProt P15121). The test is described as follows: Inhibition of human recombinant aldose reductase expressed in Escherichia coli BL21 (DE3) pLysS assessed as reduction in NADPH oxidation using L-idose as substrate.
Test [5] addresses T1, Tyrosine-protein phosphatase non-receptor type 1. The test is described as follows: Non-competitive inhibition of human full-length GST-fused PTP1B expressed in bacterial expression system assessed as dissociation constant of enzyme-inhibitor complex using pNPP as substrate by Michaelis-Menten plot analysis. Summed up: (§2)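 Human recombinant PTP1B with pNPP, rates measured over varied substrate levels at inhibitor 0–30 µM (steps of 10 µM, or 0/3/6/9 µM). Double-reciprocal plots were drawn, and secondary plots of Km/Vmax versus inhibitor concentration were used. Data are mean ± S.E.M. (n = 3).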

Test [6] has the same target. Description: Non-competitive inhibition of human full-length GST-fused PTP1B expressed in bacterial expression system assessed as dissociation constant of enzyme-inhibitor-substrate complex using pNPP as substrate by Michaelis-Menten plot analysis. In outline: as §2
The target in test [7] is T3, Tyrosine-protein phosphatase non-receptor type 1 (Homo sapiens) (UniProt P18031).
T3 sequence (whole entry): T1 sequence (P18031 whole entry)
The test is described as follows: Reversible inhibition of human full-length GST-fused PTP1B expressed in bacterial expression system using pNPP as substrate after 60 mins. In outline: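 PTP1B was preincubated with a saturating inhibitor concentration for 60 min at 37°C. The mixture was then diluted in assay buffer and residual pNPP-hydrolysing activity was measured.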

Test [8] deals with T2, Aldo-keto reductase family 1 member B1. Description: Uncompetitive inhibition of human recombinant aldose reductase expressed in Escherichia coli BL21(DE3)pLysS assessed as dissociation constant of enzyme-inhibitor complex using L-idose as substrate by Morrison's plot analysis. In outline: (§3)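 Purified human AR (7 mU) activity was measured across inhibitor concentrations at L-idose 2.1, 3.1, 4.1, 8.3 and 16.6 mM. Data were fitted to the Morrison equation to give Ki app at each substrate level. Ki app versus substrate was then fitted by nonlinear regression to a general tight-binding inhibition model.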

Test [9] has the same target. Description: Reversible inhibition of human recombinant aldose reductase expressed in Escherichia coli BL21(DE3)pLysS assessed as enzyme activity recovery at 0.25 to 2 uM using L-idose as substrate relative to control. Also on record: scale not given: the % may be the effect or the level left.
For test [10] the target is unchanged. Description: Uncompetitive inhibition of human recombinant aldose reductase expressed in Escherichia coli BL21(DE3)pLysS assessed as dissociation constant of enzyme-inhibitor-substrate complex using L-idose as substrate by Morrison's plot analysis. Summed up: as §3
Test [11] concerns the target T3, Tyrosine-protein phosphatase non-receptor type 1 (Homo sapiens). The test is described as follows: Inhibition of human full-length GST-fused PTP1B expressed in bacterial expression system at 300 uM using pNPP as substrate relative to control.

pIC50, pKi: −log10 of the molar value. The source made the active and inactive calls. No cut-off for these calls is given here. A value given as a limit tells only on which side of the number the result lay.

The source of these data is ChEMBL document CHEMBL4325846, “An investigation on 4-thiazolidinone derivatives as dual inhibitors of aldose reductase and protein tyrosine phosphatase 1B, in the search for potential agents for the treatment of type 2 diabetes mellitus and its complications” (Bioorg Med Chem Lett, 2018).

As usually defined, the pIC50 is the negative decadic logarithm of the IC50, by convention in mol/L. For orientation: pKi means the Ki on a negative log10 scale, so that one unit is a factor of ten. In general, inhibition refers to the relative decrease from the control value, in per cent.

`COc1cc(/C=C2\S/C(=N\c3ccccc3)N(CC(=O)O)C2=O)ccc1OCc1ccccc1`: the negative logarithm of the IC50 (pIC50) was 4.97 in test [1] and 5.85 in test [4]. The pKi was 5.12 in test [2] and 4.39 in test [3].

As to `O=C(O)CN1C(=O)/C(=C/C=C/c2ccccc2)SC1=S`, the values for the negative-log IC50 (pIC50) in test [1] and in [4] were 3.77 and 6.90, respectively.

For the compound `COc1cccc(/C=C2\SC(=S)N(CC(=O)O)C2=O)c1`, the pIC50 in test [4] was 7.11.

With `O=C(O)CN1C(=O)/C(=C/c2cccc(OCc3ccccc3)c2)SC1=S`, the negative-log IC50 (pIC50) in [1] was 4.37; in [4] it was 7.28.

Consider `COc1cc(/C=C2\SC(=S)N(CC(=O)O)C2=O)ccc1OCc1ccccc1`, for which the pIC50 is 4.27 in test [1] and 7.40 in test [4].

`COc1ccc(/C=C2\SC(=S)N(CC(=O)O)C2=O)cc1OCC(N)=O`: the negative logarithm of the IC50 (pIC50) in test [1] was 3.17; in [4], 6.86.

Regarding `O=C(O)CN1C(=O)/C(=C/c2ccc(OCCc3ccccc3)cc2)SC1=S`, the results for the negative logarithm of the IC50 (pIC50) in test [1] and in test [4] were 4.31 and 6.98, respectively.

For `COc1cc(/C=C2\SC(=O)N(CC(=O)O)C2=O)ccc1OCc1ccccc1`, the negative logarithm of the IC50 (pIC50) is 3.82 in [1] and 6.49 in test [4].

With `O=C(O)CN1C(=O)/C(=C/c2cccc(Oc3ccccc3)c2)SC1=S`, the pIC50 is 4.06 in test [1] and 7.60 in test [4].

Turning to `O=C(O)CN1C(=O)S/C(=C\c2cccc(OCCc3ccccc3)c2)C1=O`, the pIC50 in [1] was 4.91; in test [4] it was 6.56. Moreover, the pKi in [5] was 4.88; in test [6], 4.88; in test [8] it was less than 6.30; in test [10] it was 7.80. Also, in [7], the inhibition result is “Active”. In addition, the Activity in test [9] is 70%.

In turn, `NC(=O)COc1ccc(/C=C2\SC(=S)N(CC(=O)O)C2=O)cc1` had an inhibition in [11] of 10%. For the same compound, in test [4], the negative-log IC50 (pIC50) was 6.71.

`O=C(O)CN1C(=O)/C(=C/c2ccc(Oc3ccccc3)cc2)SC1=S`: the pIC50 is 4.19 in test [1] and 7.22 in [4].

For `O=C(O)CN1C(=O)/C(=C/c2cccc(OCCc3ccccc3)c2)SC1=S`, the pIC50 in test [1] is 4.49; in test [4], 7.25. Besides, the pKi in test [5] was 4.92; in test [6] it was 4.92; in test [8] it was less than 6.52; in [10], 8.21. The inhibition result in test [7] was “Active”. Besides, in test [9], the Activity is 70%.

Regarding `COc1cc(/C=C2\SC(=S)N(CC(=O)O)C2=O)ccc1OCC(N)=O`, the pIC50 is 3.42 in test [1] and 6.64 in [4].

On to `O=C(O)CN1C(=O)S/C(=C\c2ccc(OCCc3ccccc3)cc2)C1=O`, for which the negative logarithm of the IC50 (pIC50) in test [1] was 4.20; in test [4], 6.44.

As to `O=C(O)CN1C(=O)/C(=C/c2ccc(OCc3ccccc3)cc2)SC1=S`, the negative-log IC50 (pIC50) in test [1] is 4.25; in [4], 7.28.

Regarding `NC(=O)COc1cccc(/C=C2\SC(=S)N(CC(=O)O)C2=O)c1`, the negative logarithm of the IC50 (pIC50) in test [1] was 3.14; in [4], 7.19.
